Drawing on PubChem BioAssay AID1235 (PCMD, 2008), this text covers inhibition for 96 compounds.

The whole screen tested about 62,000 compounds, of which about 50 (0.08%) were called active. For the sample, actives were picked, then their nearest neighbours and some compounds at random. A number with no mark means an inactive call.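 The calls were made as follows: active = inhibition above 30% in each of the two pooled mixtures holding the compound, so the lower value exceeds 30%; inactive = the rest.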

By inhibition is commonly meant the drop in the measured response relative to a control, in per cent.

The test can be described thus: alternative complement pathway inhibitors, primary screen, biochemical, ELISA, human serum, orthogonally pooled compounds (AID 1235).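 Also: 0% = serum in Mg-EGTA without compound and 100% = EDTA serum blank.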 The settings on record: LPS-coated ELISA, C3 deposition, tested in compound mixtures, at 5 µM, stronger effect = higher value. An outline of the steps: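 Test system: human serum complement alternative pathway, C3 deposition onto LPS / Medium: Mg2+-EGTA GVB++ buffer containing human serum at 1:15 dilution / Probe or stimulus: Plate-bound LPS / Times: 1 h at 37 °C / Signal: ELISA with HRP anti-human C3 antibody, TMB substrate, absorbance 450 nm / Measure: percent inhibition / Repeats: two pool placements per compound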
Background: ELISA stands for enzyme-linked immunosorbent assay.
`CC1(C)CC(=O)C=C(NCc2ccncc2)C1`: the inhibition is -1.25%.
For the compound `Cc1occc1C(=O)Nc1nnc(C2CCCCC2)s1`, the inhibition was 9.21%.
As for `COc1ccc(C2SCCN2S(=O)(=O)c2ccccc2)cc1OC` (stereo unspecified), the figure is 21.6%; as for `Cc1cccc(N2CCN(C(=O)c3cc4c(=O)[nH]c5ccccc5c4n3C)CC2)c1C`, 8.97%.
As for `COc1cc(Cl)c(C)cc1NC(=O)CSc1nnc(-c2ccco2)n1CC(C)C`, the figure is 10.7%; as for `CSc1nnc2c(n1)OC(c1cn(C)c3ccccc13)N(C(C)=O)c1ccccc1-2` (stereo unspecified), 12.4%; as for `COc1ccc(CCNC(=O)CCn2c(=O)oc3ccccc32)cc1OC`, 6.83%.
As for `COC(=O)c1ccc(N(CC(=O)NC2CCCC2)C(=O)CNC(=O)c2ccco2)cc1`, the figure is 13.6%; as for `COc1ccc(-c2nc(CS(=O)CC(=O)NCc3cccnc3)c(C)o2)cc1OC` (stereo unspecified), 10.4%.
On to `COc1ccccc1-c1cc(C(=O)NCCCn2ccnc2)no1`, for which the inhibition is 1.27%.
With `COCCCNC(=O)CSc1nc2ccc(N3CCOCC3)cc2c(=O)n1CCc1ccccc1`, the inhibition is 22.2%.
As for `COc1ccc(S(=O)(=O)N(CCCN2CCCC2=O)Cc2cc3c(C)ccc(C)c3[nH]c2=O)cc1`, the figure is 5.72%; as for `COC(=O)c1cc(Cl)c(NC(=O)c2ccco2)cc1OC`, 13%.
`c1c2c(cc3sc(N4CCCCC4)nc13)OCCO2`: the inhibition was -3.86%.
In the case of `Cc1ccc2nc(S(=O)(=O)O)[nH]c2c1` it was -4.08%; in that of `COC(=O)c1ccccc1NC(=O)CSc1ccccn1`, -0.725%; in that of `O=C(c1ccc(O)cc1)c1ccc(C(=O)O)c(C(=O)O)c1`, -8.85%.
Turning to `CC(=O)C1C(c2cccc(Oc3ccccc3)c2)NC(=O)NC1(O)C(F)(F)F` (stereo unspecified), the inhibition was 6.73%.
In the case of `Cc1cc2c(=O)n(C)c(SCC(=O)c3cc4ccccc4o3)nc2s1` it was 3.24%; in that of `CNC(=O)C1CC(=O)N(Cc2ccc3c(c2)OCO3)C(=Nc2ccc(F)cc2)S1` (stereo unspecified), 13%; in that of `O=C(CSc1n[nH]c(-c2cccnc2)n1)Nc1ccnc2ccccc12`, -1.01%.
Regarding `CCCNC(=O)Nc1ccccc1C(=O)Nc1ccc(OC)cc1`, the inhibition was 6.47%.
In the case of `CCNS(=O)(=O)c1ccc(NC(=O)Nc2cccc(OC)c2)cc1` it was 27.3%.
Consider `CCNC(=O)N1CCNC(=O)C1CC(=O)Nc1ccc(C(=O)OCC)cc1` (stereo unspecified), for which the inhibition is -0.745%.
For the compound `O=C(CSc1nc2ccccc2[nH]1)c1cccs1`, the inhibition is 12.6%.
As for `O=C(CC(NCCN1CCOCC1)C(=O)O)Nc1cccc(Cl)c1` (stereo unspecified), the inhibition was -2.21%.
For `CCOc1cc2c(cc1OCC)C(C(=O)O)C(c1ccc(OC)c(O)c1)N(C)C2=O` (stereo unspecified), the inhibition was 16.6%.
`C[N+](C)(C)CCNC(=O)c1c(O)c2c([nH]c1=O)CCCC2`: the inhibition is 4.27%.
On to `Cc1ccc(N2C(=O)CC(NCc3ccc4c(c3)OCO4)C2=O)cc1Cl` (stereo unspecified), for which the inhibition was 24.4%.
Regarding `COCCNC(=O)c1snc2ccc(Cl)cc12`, the inhibition is -12.7%.
Consider `Cc1cc(=O)n2nc(N3CCCC3C(=O)NCCCN3CC(C)CC(C)C3)sc2n1` (stereo unspecified), for which the inhibition is 20.4%.
As for `CCN(c1ccc2c(c1)OCO2)S(=O)(=O)c1cc(Br)cc2c1N(C(=O)C1CC1)CC2`, the figure is -0.915%; as for `CCc1c(C)nc2ncnn2c1N1CCC(C(=O)NCc2ccc3c(c2)OCO3)CC1`, 20.2%; as for `CCN(CC)c1ccc(C(=O)OCC(=O)c2ccco2)cc1`, -18.9%.
Consider `O=C(Cn1nc(C(F)(F)F)c2c1CCC2)NCc1ccc(F)cc1`, for which the inhibition was -10.2%.
`COC(=O)Cc1c(C)c2ccc(OCC(=O)NCc3ccc4c(c3)OCO4)cc2oc1=O`: the inhibition is 4.91%.
Consider `FC(F)(F)c1nnc2sc(-c3ccco3)nn12`, for which the inhibition is 7.12%.
As for `COc1ccc(CC(=O)Nc2c3c(nn2-c2cccc(Cl)c2)CS(=O)C3)cc1` (stereo unspecified), the figure is 11.2%; as for `COc1ccc(CCNC(=O)c2ccco2)cc1`, 3.87%; as for `O=C1c2cccnc2C(=O)N1Cc1cccs1`, 14.6%.
As for `Cc1ccc(-c2nc(CS(=O)CC(=O)N3CCN(c4ncccn4)CC3)c(C)o2)cc1` (stereo unspecified), the figure is 22.7%.
As for `C=C(C)Cn1c(N2CCN(CC)CC2)nc2c1c(=O)[nH]c(=O)n2C`, the figure is -2.46%.
For the compound `O=C(C(Cc1ccccc1)n1cccc1)N1CCN(C2CCCCC2)CC1` (stereo unspecified), the inhibition is 14.7%.
As for `CCOC(=O)C1(C(F)(F)F)N=C(N(C)C)OC(N(C)C)=N1`, the inhibition was 23.1%.
As for `CCCCn1c(SCc2ncc(-c3ccccc3)o2)nc2cc(S(N)(=O)=O)ccc21`, the figure is 20.9%.
Take `CCOc1ccccc1NC(=O)CCc1ccc(C)o1`: the inhibition was 9.69%.
As for `Cc1ccc(Oc2ccc(N)cc2)cc1`, the figure is -0.695%.
In the case of `CC1C=CCC2C(=O)N(c3cccc(C(=O)N4CCCCCC4)c3)C(=O)C12` (stereo unspecified) it was 19%; in that of `O=c1c2ccccc2nc(CSc2nnnn2-c2ccccc2)n1-c1ccccc1`, 16.5%; in that of `O=C(O)c1cccc2c1C(=O)N(C1CCCCC1)C2`, 16.2%.
In the case of `COC(=O)C(C)n1cnc2c(nnn2-c2cccc(Cl)c2)c1=O` (stereo unspecified) it was 7.95%; in that of `CC(C)(C)c1cc(CN2CCN(CCC#N)CC2)cc(C(C)(C)C)c1O`, -7.06%.
For the compound `CC(C(=O)O)N1C(=O)c2cccc3cccc1c23` (stereo unspecified), the inhibition was -0.13%.
As to `CCN1C(=O)/C(=C\N2CCN(c3cccc(Cl)c3)CC2)SC1=S`, the inhibition was 11.5%.
Take `COc1ccc(-c2nnn(CC(=O)N(CCO)C(C(=O)NC3CCCC3)c3ccc(F)cc3)n2)cc1` (stereo unspecified): the inhibition was 3.14%.
For `CNC(=O)CSc1nnc(CCc2ccccc2)n1-c1ccccc1`, the inhibition was 5.29%.
In the case of `O=C(CCCN1C(=O)C2C3C=CC(C3)C2C1=O)N1CCN(c2ccccc2)CC1` (stereo unspecified) it was 11.5%; in that of `CS(=O)(=O)N(CC(=O)NCc1ccco1)c1ccc2c(c1)OCO2`, -0.135%; in that of `CCn1cc(C(=O)NCc2ccc(OC)cc2OC)c(=O)c2ccc(C)nc21`, -3.58%.
Take `CCOC(=O)C1CCN(C(=O)C2CCN(S(=O)(=O)c3c(C)noc3C)CC2)CC1`: the inhibition was -18.4%.
On to `Cc1ccsc1C(C(=O)NC1CCCCC1)N(C(=O)Cc1cccs1)C1CC1` (stereo unspecified), for which the inhibition is -3.39%.
As for `CC12CCC(C(=O)N3CCN(c4ncccn4)CC3)(c3nc4ccccc4nc31)C2(C)C` (stereo unspecified), the figure is 20.7%; as for `COCCN(CC(=O)Nc1ccccc1C)S(=O)(=O)c1ccc(S(=O)(=O)N2CCCC2)cc1`, 10.3%.
As for `COc1ccccc1N1CCN(CCCCOc2ccc(F)cc2)CC1`, the figure is 0.215%.
As to `O=C(CC1NCCNC1=O)Nc1ccc(Oc2ccccc2)cc1` (stereo unspecified), the inhibition is 32.3% (active).
In the case of `CCC1SC2=NCCN2C1(O)c1ccc(Cl)cc1` (stereo unspecified) it was -4.64%; in that of `O=C(NCCc1ccccn1)c1ccc(COc2ccccc2)o1`, 13.5%.
For the compound `CCn1ncc(C2=NOC(C(=O)Nc3ccccc3C(=O)OC)C2)c1C` (stereo unspecified), the inhibition was 12.4%.
As for `COC(=O)Nc1ccc(S(=O)(=O)N(C)CC(F)(F)C(F)F)cc1`, the figure is 13.5%; as for `Cc1cc(C(=O)O)c(S(C)(=O)=O)s1`, 21.7%; as for `O=C(N1CCOCC1)N(Cc1ccccc1)c1ccccn1`, -5.66%.
In the case of `CCOC(=O)N1CCN(CC(=O)c2ccc3c(c2)CCN3)CC1` it was 22.3%; in that of `FC(F)(F)c1cccc(Nc2ncnc3ccccc23)c1`, 13.9%.
Take `COc1cccc(NC(=O)c2ccccc2SC)c1`: the inhibition was 12.3%.
In the case of `CN(C(=O)COc1nnc(-c2cccs2)c(-c2cccs2)n1)c1ccccc1` it was 7.72%; in that of `Cn1c(SCc2c(F)cccc2Cl)nnc1-c1cnccn1`, -5.66%.
As to `COc1ccc(N(Cc2cc3cc(OC)ccc3[nH]c2=O)S(C)(=O)=O)cc1`, the inhibition was -2.02%.
As for `COC(=O)[C@H](C)NC(=O)Nc1ccc(OC(F)(F)F)cc1`, the figure is 4.04%.
As for `C=C(C)Cn1c(N2CCCC2)nc2c1c(=O)[nH]c(=O)n2C`, the figure is 13.6%.
Regarding `O=P(O)(CN1CCCCC1)CN1CCCCC1`, the inhibition was 8.65%.
For the compound `O=C(C1CCN(CC2CCCCC2)CC1)N1CCCC1`, the inhibition was 4.05%.
As for `O=C(Nc1ccc2c(c1)OCCO2)C1CCCN(c2ncccn2)C1` (stereo unspecified), the figure is 4.42%; as for `Cc1ccccc1CSc1nnc(-c2ccccn2)n1N`, 12.7%; as for `COc1ccc(C2C(C(=O)N3CCN(c4ccc(OC)cc4)CC3)c3ccccc3C(=O)N2C)cc1` (stereo unspecified), 8.23%.
As for `Cc1ccc(C2CC(c3cccc(Br)c3)n3nc(N)nc3N2)cc1` (stereo unspecified), the figure is 11.6%.
With `CC(=O)O[C@]1(C(C)=O)CC[C@H]2[C@@H]3C=C(C)C4=CC(=O)CC[C@]4(C)[C@H]3CC[C@@]21C`, the inhibition was 9.71%.
Consider `CCCN1CC=C2C(C#N)=C(N)C(C#N)(C#N)C(c3cc(OC)ccc3OC)C2C1` (stereo unspecified), for which the inhibition is -5.21%.
In the case of `COc1ccccc1-c1nnc(SCC(=O)Nc2ccccc2)o1` it was 4.25%.
For the compound `COCCNC(=O)Cn1cc2c(n1)CCCCC2`, the inhibition is 3.37%.
Regarding `CCCS(=O)(=O)N1CCCC(C(=O)N2CCN(c3ccccc3)CC2)C1` (stereo unspecified), the inhibition is 4.18%.
Turning to `CCOC(=O)C1CCN(C(=O)CSc2cc(=O)n(C)c3ccccc23)CC1`, the inhibition is 7.27%.
In the case of `CCOC(=O)c1sc(=S)n(-c2cccc(OC)c2)c1N` it was 5.37%; in that of `CCn1c(SCC(=O)Nc2ccccc2F)nc2c(c1=O)SC(C)C2` (stereo unspecified), -1.83%; in that of `O=C1C2(c3ccccc3)CN(CCCO)CC1(c1ccccc1)CN(CCCO)C2`, 0.125%.
Take `CN(C)CC(O)COc1ccc(C(C)(C)c2ccc(OCC(O)CN(C)C)cc2)cc1` (stereo unspecified): the inhibition was 0.48%.
For `COc1ccccc1CNC(=O)C1CCN(c2nc3ccccc3o2)CC1`, the inhibition is -3.35%.
